Data from ChEMBL document CHEMBL1132144, “Synthesis of 9-O-substituted derivatives of 9-hydroxy-5, 6-dimethyl-6H-pyrido[4,3-b]carbazole-1-carboxylic acid (2-(dimethylamino)ethyl)amide and their 10- and 11-methyl analogues with improved antitumor activity” (J Med Chem, 1999).

Experiments:
B16 = assay: Inhibition of murine B16 melanoma cell proliferation measured by the MTT assay; assay type: functional, cell-based; conditions: Mus musculus
How it was run: (§1)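 Murine L1210 leukemia and B16 melanoma cells were grown in RPMI 1640 with 10% fetal calf serum, 2 mM L-glutamine, penicillin/streptomycin and 10 mM HEPES (pH 7.4). Cells were exposed to nine serial drug dilutions in triplicate for about four doubling times (L1210 48 h, B16 96 h), then read by microculture tetrazolium (MTT) assay. IC50 is the concentration halving optical density versus untreated controls, averaged over ≥2 independent experiments.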

Mus musculus [1] = assay: Long-term survivors among 18 mice infected with P388 leukemia, scored on day 60 at 40 mg/kg dose; assay type: functional
How it was run: (§2)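 B6D2F1 mice in groups of 6–7 were inoculated ip on day 0 with 10^6 P388 cells. Dihydrochloride salts were dissolved in water and given iv on day 1 or on days 1, 5 and 9. Doses ranged from a low nontoxic dose to a toxic one. Long-term survivors were counted at day 60.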

Mus musculus [2] = assay: Percent median survival time of mice intraperitoneally injected with P388 leukemia was determined from tested at 10 mg/kg at day1,5,9 dose to that of control; assay type: functional
How it was run: (§3)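 P388 leukemia in B6D2F1 mice (groups of 6–7), 10^6 cells inoculated ip on day 0. Dihydrochloride salts were dissolved in water and given iv on day 1 or on days 1, 5, 9. Three doses were tested, then five if active. %T/C = median survival treated/control × 100, reported at the optimal dose (no toxic death, weight loss <20%), from one or two representative experiments.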

Mus musculus [3] = assay: Long-term survivors among 14 mice infected with B16 melanoma, scored on day 90 at 2.5 mg/kg dose
Mus musculus [4] = assay: Percent median survival time of mice injected with B16 melanoma, at a intraperitoneal compound dose of 2.5 mg/kg
Mus musculus [5] = assay: Percent median survival time of mice intraperitoneally injected with P388 leukemia was determined from tested at 40 mg/kg at day1 dose to that of control; assay type: functional; conditions: route intraperitoneal; how it was run: as §3
Mus musculus [6] = assay: Long-term survivors among 12 mice infected with P388 leukemia, scored on day 60 at 10 mg/kg dose; assay type: functional; how it was run: as §2
L1210 = assay: Inhibition of murine L1210 leukemia cell proliferation measured by the MTT assay; assay type: functional, cell-based; conditions: Mus musculus; how it was run: as §1
Mus musculus [7] = assay: Long-term survivors among 7 mice infected with B16 melanoma, scored on day 90 at 40 mg/kg dose on day 1, 5, 9; assay type: functional
Mus musculus [8] = assay: Long-term survivors among 12 mice infected with P388 leukemia, scored on day 60 at 20 mg/kg dose on day 1; assay type: functional; how it was run: as §2
Mus musculus [9] = assay: Percent median survival time of mice injected with P388 leukemia, at a subcutaneous compound dose of 20 mg/kg; assay type: functional
Mus musculus [10] = assay: Percent median survival time of mice injected with P388 leukemia, at a subcutaneous compound dose of 10 mg/kg; assay type: functional
Mus musculus [11] = assay: Long-term survivors among 12 mice infected with P388 leukemia, scored on day 60 at 10 mg/kg dose on day 1, 5, 9; assay type: functional; how it was run: as §2
Mus musculus [12] = assay: Percent median survival time of mice injected with B16 melanoma, at a intraperitoneal compound dose of 5 mg/kg
Mus musculus [13] = assay: Long-term survivors among 6 mice infected with P388 leukemia, scored on day 60 at 320 mg/kg dose; assay type: functional; how it was run: as §2
Mus musculus [14] = assay: Long-term survivors among 7 mice infected with B16 melanoma, scored on day 90 at 80 mg/kg dose
Mus musculus [15] = assay: Long-term survivors among 6 mice infected with P388 leukemia, scored on day 60 at 160 mg/kg dose; assay type: functional; how it was run: as §2
Mus musculus [16] = assay: Percent median survival time of mice intraperitoneally injected with P388 leukemia was determined from tested at 320 mg/kg at day1 dose to that of control; assay type: functional; conditions: route intraperitoneal; how it was run: as §3
Mus musculus [17] = assay: Percent median survival time of mice injected with B16 melanoma, at a intraperitoneal compound dose of 80 mg/kg
Mus musculus [18] = assay: Percent median survival time of mice intraperitoneally injected with P388 leukemia was determined from tested at 160 mg/kg at day1,5,9 dose to that of control; assay type: functional; conditions: route intraperitoneal; how it was run: as §3
Mus musculus [19] = assay: Long-term survivors among 6 mice infected with P388 leukemia, scored on day 60 at 5 mg/kg dose on day 1; assay type: functional; how it was run: as §2
Mus musculus [20] = assay: Percent median survival time of mice injected with P388 leukemia, at a subcutaneous compound dose of 5 mg/kg on day 1, 5, 9; assay type: functional
Mus musculus [21] = assay: Long-term survivors among 6 mice infected with B16 melanoma, scored on day 90 at 102 mg/kg dose on day 1; assay type: functional
Mus musculus [22] = assay: Percent median survival time of mice injected with P388 leukemia, at a subcutaneous compound dose of 5 mg/kg on day 1; assay type: functional
Mus musculus [23] = assay: Percent median survival time of mice injected with B16 melanoma, at a intraperitoneal compound dose of 20 mg/kg
Mus musculus [24] = assay: Long-term survivors among 6 mice infected with P388 leukemia, scored on day 60 at 20 mg/kg dose on day 1; assay type: functional; how it was run: as §2
Mus musculus [25] = assay: Long-term survivors among 7 mice infected with P388 leukemia, scored on day 90 at 5 mg/kg dose; assay type: functional
Mus musculus [26] = assay: Long-term survivors among 6 mice infected with P388 leukemia, scored on day 60 at 20 mg/kg dose on day 1, 5, 9; assay type: functional; how it was run: as §2
Mus musculus [27] = assay: Percent median survival time of mice intraperitoneally injected with P388 leukemia was determined from tested at 20 mg/kg at day1,5,9 dose to that of control; assay type: functional; conditions: route intravenous; how it was run: as §3
Mus musculus [28] = assay: Percent median survival time of mice intraperitoneally injected with P388 leukemia was determined from tested at 20 mg/kg at day1 dose to that of control; assay type: functional; conditions: route intraperitoneal; how it was run: as §3
Mus musculus [29] = assay: Long-term survivors among 10 mice infected with P388 leukemia, scored on day 60 at 20 mg/kg dose; assay type: functional
Mus musculus [30] = assay: Long-term survivors among 10 mice infected with P388 leukemia, scored on day 60 at 10 mg/kg dose; assay type: functional
Mus musculus [31] = assay: Percent median survival time of mice injected with B16 melanoma, at a intraperitoneal compound dose of 0.5 mg/kg
Mus musculus [32] = assay: Long-term survivors among 7 mice infected with B16 melanoma, scored on day 90 at 20 mg/kg dose
Mus musculus [33] = assay: Percent median survival time of mice injected with P388 leukemia, at a intravenous compound dose of 7.5 mg/kg
Mus musculus [34] = assay: Long-term survivors among 6 mice infected with P388 leukemia, scored on day 60 at 20 mg/kg dose; assay type: functional; how it was run: as §2
Mus musculus [35] = assay: Long-term survivors among 6 mice infected with P388 leukemia, scored on day 60 at 7.5 mg/kg dose; assay type: functional; how it was run: as §2

Cc1c2c(C(=O)NCCN(C)C)nccc2c(C)c2c1c1cc(O)ccc1n2C
IC50 (B16): 3.4 nM
LTS (Mus musculus [1]): 15
T/C (Mus musculus [2]): >600%
LTS (Mus musculus [3]): 1
T/C (Mus musculus [4]): 166%
T/C (Mus musculus [5]): >600%
LTS (Mus musculus [6]): 9
IC50 (L1210): 13.4 nM

Cc1c2ccnc(C(=O)NCCN(C)C)c2cc2c3cc(OC(=O)C4C[C@@H]4c4ccccc4)ccc3n(C)c12 (some centres undefined)
IC50 (B16): 14.1 nM
LTS (Mus musculus [7]): 0
LTS (Mus musculus [8]): 0
T/C (Mus musculus [9]): 146%
IC50 (L1210): 30.9 nM
T/C (Mus musculus [10]): 152%
LTS (Mus musculus [11]): 0
T/C (Mus musculus [12]): 129%

Cc1c2ccnc(C(=O)NCCN(C)C)c2cc2c3cc(OP(=O)(O)OCc4ccccc4)ccc3n(C)c12
LTS (Mus musculus [13]): 0
IC50 (B16): 511 nM
LTS (Mus musculus [14]): 0
LTS (Mus musculus [15]): 0
T/C (Mus musculus [16]): 142%
T/C (Mus musculus [17]): 144%
T/C (Mus musculus [18]): 111%
IC50 (L1210): 4000 nM

Cc1c2ccnc(C(=O)NCCN(C)C)c2cc2c3cc(OC(=O)N4CCN(C(c5ccccc5)c5ccccc5)CC4)ccc3n(C)c12
LTS (Mus musculus [19]): 0
IC50 (B16): 590 nM
T/C (Mus musculus [20]): 94%
LTS (Mus musculus [21]): 0
IC50 (L1210): 164 nM
T/C (Mus musculus [22]): 102%
T/C (Mus musculus [23]): 102%

Cc1c2ccnc(C(=O)NCCN(C)C)c2cc2c3cc(OCC4C[C@@H]4c4ccccc4)ccc3n(C)c12 (some centres undefined)
IC50 (B16): 279 nM
LTS (Mus musculus [24]): 0
LTS (Mus musculus [25]): 0
LTS (Mus musculus [26]): 0
T/C (Mus musculus [27]): 99%
T/C (Mus musculus [28]): 102%
IC50 (L1210): 374 nM
T/C (Mus musculus [12]): 94%

COc1cccc2c1C(=O)c1c(O)c3c(c(O)c1C2=O)C[C@@](O)(C(=O)CO)C[C@@H]3O[C@H]1C[C@H](N)[C@H](O)[C@H](C)O1 [DOXORUBICIN]
IC50 (B16): 7.6 nM
T/C (Mus musculus [4]): 456%
T/C (Mus musculus [9]): 258%
IC50 (L1210): 34.3 nM
T/C (Mus musculus [10]): 332%
LTS (Mus musculus [29]): 2
LTS (Mus musculus [30]): 4

Cc1c2cc[n+](C)cc2c(C)c2c1[nH]c1ccc(O)cc12 [ELLIPTINIUM]
IC50 (B16): 106 nM
T/C (Mus musculus [31]): 133%
T/C (Mus musculus [9]): 138%
LTS (Mus musculus [32]): 0
IC50 (L1210): 54.6 nM
T/C (Mus musculus [33]): 112%
LTS (Mus musculus [34]): 0
LTS (Mus musculus [35]): 0
